Source: ChEMBL document CHEMBL4177755, “Combating Drug-Resistant Fungi with Novel Imperfectly Amphipathic Palindromic Peptides” (J Med Chem, 2018)

Experiments:
[1] = test system: Staphylococcus epidermidis; assay: Antibacterial activity against Staphylococcus epidermidis ATCC 12228 after 24 hrs; assay type: functional; conditions: ATCC 12228, 24 h
Method in brief: (§1)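 Broth microdilution. Mid-log bacteria in MHB at a final (0.5−1) × 10^5 CFU/mL were mixed with equal volumes of peptide serially diluted in 0.2% BSA. Plates were incubated 24 h at 37 °C and read at A492. MIC is the lowest concentration inhibiting 95% of growth. Each test was repeated at least 3 times.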

Salmonella typhimurium [2] = assay: Antibacterial activity against Salmonella typhimurium ATCC 14028 after 24 hrs; assay type: functional, Salmonella enterica subsp. enterica serovar Typhimurium; conditions: Salmonella enterica, ATCC 14028, 24 h; method in brief: as §1
Escherichia coli [3] = assay: Antibacterial activity against Escherichia coli ATCC 25922 after 24 hrs; assay type: functional; conditions: ATCC 25922, 24 h; method in brief: as §1
Staphylococcus aureus [4] = assay: Bactericidal activity against methicillin-resistant Staphylococcus aureus ATCC 4330; assay type: functional; conditions: read-out: MBC99.9
Method in brief: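 Bacteria at (0.5−1) × 10^5 CFU/mL in MHB were exposed to serially diluted peptide (0.2% BSA) for 24 h at 37 °C, then 50 μL aliquots were plated on agar overnight. MBC is the lowest concentration killing >99.9% of cells. At least 3 repeats.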

Staphylococcus aureus [5] = assay: Antibacterial activity against Staphylococcus aureus ATCC 25923 after 24 hrs; assay type: functional; conditions: ATCC 25923, 24 h
Method in brief: (§2)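 Modified NCCLS broth microdilution. Mid-log bacteria at (0.5−1) × 10^5 CFU/mL in MHB were mixed 1:1 with peptide serially diluted in 0.2% BSA and incubated 24 h at 37 °C. Absorbance was read at 492 nm; MIC is the lowest concentration inhibiting 95% of growth. At least 3 repeats.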

Candida albicans [6] = assay: Antifungal activity against fluconazole-resistant Candida albicans 17546 after 48 hrs by broth microdilution method; assay type: functional; conditions: Candida albicans, 17546, 48 h
Method in brief: (§3)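 Modified CLSI M27-A2 broth microdilution. Yeast at (0.5−1) × 10^3 CFU/mL in MOPS-buffered RPMI 1640 was mixed 1:1 with peptide serially diluted in 0.2% BSA and incubated 48 h at 28 °C. Absorbance was read at 492 nm; MIC is the lowest concentration inhibiting 95% of growth. Triplicate, three biological replicates.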

Candida albicans [7] = assay: Fungicidal activity against fluconazole-resistant Candida albicans 17546 after 96 hrs; assay type: functional; conditions: Candida albicans, 17546, 96 h; read-out: MFC99.9
Method in brief: (§4)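 After the 48 h, 28 °C broth microdilution in MOPS-buffered RPMI 1640 (inoculum (0.5−1) × 10^3 CFU/mL), 50 μL from each well was plated on YM agar for a further 48 h at 28 °C. MFC is the lowest concentration killing at least 99.9% of cells. Triplicate, three biological replicates.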

Candida albicans [8] = assay: Fungicidal activity against Candida albicans 14936 after 96 hrs; assay type: functional; conditions: Candida albicans, 14936, 96 h; read-out: MFC99.9; method in brief: as §4
Candida tropicalis [9] = assay: Antifungal activity against Candida tropicalis cgmcc 2.1975 after 48 hrs by broth microdilution method; assay type: functional; conditions: cgmcc 2.1975, 48 h
Method in brief: (§5)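 Modified CLSI M27-A2 broth microdilution. Yeast were suspended in MOPS-buffered RPMI 1640 at a final (0.5−1) × 10^3 CFU/mL and mixed 1:1 with peptide serially diluted in 0.2% BSA. Plates were incubated 48 h at 28 °C and read at A492. MIC is the lowest concentration giving 95% inhibition. Run in triplicate with three biological replicates.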

Candida albicans [10] = assay: Fungicidal activity against fluconazole-resistant Candida albicans 56214 after 96 hrs; assay type: functional; conditions: Candida albicans, 56214, 96 h; read-out: MFC99.9; method in brief: as §4
Candida albicans [11] = assay: Antifungal activity against Candida albicans cgmcc 2.2086 in presence of FeCl3 by broth dilution method; assay type: functional
Candida albicans [12] = assay: Fungicidal activity against Candida albicans SP3902 after 96 hrs; assay type: functional; conditions: SP3902, 96 h, read-out: MFC99.9; method in brief: as §4
Candida albicans [13] = assay: Antifungal activity against Candida albicans cgmcc 2.2086 in presence of ZnCl2 by broth dilution method; assay type: functional
Staphylococcus aureus [14] = assay: Bactericidal activity against Staphylococcus aureus ATCC 29213; assay type: functional; conditions: read-out: MBC99.9
Method in brief: (§6)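 Wells from the 24 h, 37 °C MHB microdilution plates (bacteria at a final (0.5−1) × 10^5 CFU/mL; peptide diluted in 0.2% BSA) were plated on agar and incubated overnight. MBC is the lowest concentration killing >99.9% of cells. Each test was reproduced at least 3 times.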

Candida tropicalis [15] = assay: Fungicidal activity against Candida tropicalis cgmcc 2.1975 after 96 hrs; assay type: functional; conditions: cgmcc 2.1975, 96 h, read-out: MFC99.9
Method in brief: (§7)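 Wells from the 48 h, 28 °C RPMI 1640/MOPS microdilution plates were plated on YM agar and incubated a further 48 h at 28 °C. MFC is the lowest concentration killing at least 99.9% of cells. Run in triplicate with three biological replicates.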

Escherichia coli [16] = assay: Antibacterial activity against Escherichia coli ATCC 25922 after 18 hrs in presence of KCl by broth dilution method; assay type: functional; conditions: ATCC 25922, 18 h
[17] = test system: Staphylococcus epidermidis; assay: Bactericidal activity against Staphylococcus epidermidis ATCC 12228; assay type: functional; conditions: read-out: MBC99.9; method in brief: as §6
Staphylococcus aureus [18] = assay: Antibacterial activity against methicillin-resistant Staphylococcus aureus ATCC 4330 after 24 hrs; assay type: functional; conditions: ATCC 4330, 24 h; method in brief: as §2
Candida albicans [19] = assay: Antifungal activity against Candida albicans 58288 after 48 hrs by broth microdilution method; assay type: functional; conditions: Candida albicans, 58288, 48 h; method in brief: as §3
Candida albicans [20] = assay: Antifungal activity against Candida albicans SP3876 after 48 hrs by broth microdilution method; assay type: functional; conditions: SP3876, 48 h; method in brief: as §3
Candida parapsilosis [21] = assay: Antifungal activity against Candida parapsilosis cgmcc 2.3989 after 48 hrs by broth microdilution method; assay type: functional; conditions: Lodderomyces parapsilosis, cgmcc 2.3989, 48 h; method in brief: as §5
Candida parapsilosis [22] = assay: Fungicidal activity against Candida parapsilosis cgmcc 2.3989 after 96 hrs; assay type: functional; conditions: Lodderomyces parapsilosis, cgmcc 2.3989, 96 h; read-out: MFC99.9; method in brief: as §7
Escherichia coli [23] = assay: Antibacterial activity against Escherichia coli ATCC 25922 after 18 hrs in presence of ZnCl2 by broth dilution method; assay type: functional; conditions: ATCC 25922, 18 h
Pichia kudriavzevii = assay: Fungicidal activity against Candida krusei cgmcc 2.1857 after 96 hrs; assay type: functional; conditions: cgmcc 2.1857, 96 h, read-out: MFC99.9; method in brief: as §7
Escherichia coli [24] = assay: Bactericidal activity against Escherichia coli 1005; assay type: functional; conditions: read-out: MBC99.9; method in brief: as §6
Candida albicans [25] = assay: Fungicidal activity against Candida albicans 58288 after 96 hrs; assay type: functional; conditions: Candida albicans, 58288, 96 h; read-out: MFC99.9; method in brief: as §4
Candida albicans [26] = assay: Antifungal activity against Candida albicans SP3931 after 48 hrs by broth microdilution method; assay type: functional; conditions: SP3931, 48 h; method in brief: as §3
Candida albicans [27] = assay: Antifungal activity against fluconazole-resistant Candida albicans 56452 after 48 hrs by broth microdilution method; assay type: functional; conditions: Candida albicans, 56452, 48 h; method in brief: as §3
Candida albicans [28] = assay: Fungicidal activity against Candida albicans SP3876 after 96 hrs; assay type: functional; conditions: SP3876, 96 h, read-out: MFC99.9; method in brief: as §4
Salmonella typhimurium [29] = assay: Bactericidal activity against Salmonella typhimurium ATCC 14028; assay type: functional, Salmonella enterica subsp. enterica serovar Typhimurium; conditions: Salmonella enterica, read-out: MBC99.9; method in brief: as §6
Escherichia coli [30] = assay: Antibacterial activity against Escherichia coli ATCC 25922 after 18 hrs in presence of CaCl2 by broth dilution method; assay type: functional; conditions: ATCC 25922, 18 h
Candida albicans [31] = assay: Antifungal activity against Candida albicans 14936 after 48 hrs by broth microdilution method; assay type: functional; conditions: Candida albicans, 14936, 48 h; method in brief: as §3
Escherichia coli [32] = assay: Bactericidal activity against Escherichia coli ATCC 25922; assay type: functional; conditions: read-out: MBC99.9; method in brief: as §6

H-RRWRWWWRWRR-NH2
8 µM: MBC (Staphylococcus aureus [4]) | MFC (Candida albicans [8]) | MFC (Candida albicans [10]) | MBC [17] | MIC95 (Candida parapsilosis [21]) | MFC (Candida albicans [25]) | MBC (Salmonella typhimurium [29]) | MIC (Escherichia coli [30]) | MIC95 (Candida albicans [31])
16 µM: MFC (Candida parapsilosis [22])
2 µM: MIC95 (Candida tropicalis [9]) | MIC95 (Candida albicans [19]) | MIC95 (Candida albicans [20]) | MFC (Pichia kudriavzevii)
4 µM: MIC95 [1] | MIC95 (Salmonella typhimurium [2]) | MIC95 (Escherichia coli [3]) | MIC95 (Staphylococcus aureus [5]) | MIC95 (Candida albicans [6]) | MFC (Candida albicans [7]) | MIC (Candida albicans [11]) | MFC (Candida albicans [12]) | MIC (Candida albicans [13]) | MBC (Staphylococcus aureus [14]) | MFC (Candida tropicalis [15]) | MIC (Escherichia coli [16]) | MIC95 (Staphylococcus aureus [18]) | MIC (Escherichia coli [23]) | MBC (Escherichia coli [24]) | MIC95 (Candida albicans [26]) | MIC95 (Candida albicans [27]) | MFC (Candida albicans [28]) | MBC (Escherichia coli [32])

H-RWRWWWRWR-NH2
4 µM: MIC95 [1] | MIC95 (Salmonella typhimurium [2]) | MIC95 (Escherichia coli [3]) | MIC95 (Staphylococcus aureus [5]) | MIC (Escherichia coli [16]) | MIC95 (Candida albicans [19]) | MIC95 (Candida albicans [20]) | MBC (Escherichia coli [24]) | MIC95 (Candida albicans [27]) | MFC (Candida albicans [28]) | MBC (Salmonella typhimurium [29]) | MIC (Escherichia coli [30]) | MBC (Escherichia coli [32])
2 µM: MBC (Staphylococcus aureus [4]) | MFC (Candida albicans [7]) | MIC95 (Candida tropicalis [9]) | MFC (Candida tropicalis [15]) | MIC95 (Staphylococcus aureus [18]) | MIC (Escherichia coli [23])
8 µM: MFC (Candida albicans [8]) | MFC (Candida albicans [10]) | MIC (Candida albicans [11]) | MIC (Candida albicans [13]) | MBC [17] | MFC (Pichia kudriavzevii) | MFC (Candida albicans [25]) | MIC95 (Candida albicans [26]) | MIC95 (Candida albicans [31])
32 µM: MFC (Candida parapsilosis [22])
16 µM: MFC (Candida albicans [12]) | MBC (Staphylococcus aureus [14]) | MIC95 (Candida parapsilosis [21])
1 µM: MIC95 (Candida albicans [6])

H-RWWRRWRRWWR-NH2
32 µM: MFC (Candida parapsilosis [22]) | MBC (Salmonella typhimurium [29]) | MIC (Escherichia coli [30])
16 µM: MIC95 (Escherichia coli [3]) | MIC (Escherichia coli [16]) | MIC95 (Candida parapsilosis [21]) | MIC (Escherichia coli [23]) | MBC (Escherichia coli [32])
4 µM: MIC95 [1] | MIC95 (Candida albicans [6]) | MFC (Candida albicans [7]) | MFC (Candida albicans [8]) | MIC (Candida albicans [11]) | MFC (Candida albicans [12]) | MIC (Candida albicans [13]) | MFC (Candida tropicalis [15]) | MIC95 (Staphylococcus aureus [18]) | MFC (Pichia kudriavzevii) | MIC95 (Candida albicans [31])
2 µM: MIC95 (Candida tropicalis [9]) | MIC95 (Candida albicans [19]) | MIC95 (Candida albicans [20]) | MFC (Candida albicans [28])
8 µM: MIC95 (Salmonella typhimurium [2]) | MBC (Staphylococcus aureus [4]) | MIC95 (Staphylococcus aureus [5]) | MFC (Candida albicans [10]) | MBC (Staphylococcus aureus [14]) | MBC [17] | MBC (Escherichia coli [24]) | MFC (Candida albicans [25]) | MIC95 (Candida albicans [26]) | MIC95 (Candida albicans [27])

H-WWRRWRRWW-NH2
4 µM: MIC95 [1] | MBC (Staphylococcus aureus [4]) | MIC95 (Staphylococcus aureus [5]) | MFC (Candida albicans [7]) | MIC95 (Candida tropicalis [9]) | MIC95 (Staphylococcus aureus [18]) | MIC95 (Candida albicans [20]) | MFC (Pichia kudriavzevii) | MFC (Candida albicans [28])
16 µM: MBC (Staphylococcus aureus [14]) | MIC (Escherichia coli [23]) | MIC95 (Candida albicans [26]) | MBC (Salmonella typhimurium [29])
32 µM: MIC95 (Candida parapsilosis [21]) | MIC (Escherichia coli [30]) | MBC (Escherichia coli [32])
2 µM: MIC95 (Candida albicans [6])
8 µM: MIC95 (Salmonella typhimurium [2]) | MIC95 (Escherichia coli [3]) | MFC (Candida albicans [8]) | MFC (Candida albicans [10]) | MIC (Candida albicans [11]) | MFC (Candida albicans [12]) | MIC (Candida albicans [13]) | MFC (Candida tropicalis [15]) | MIC (Escherichia coli [16]) | MBC [17] | MIC95 (Candida albicans [19]) | MBC (Escherichia coli [24]) | MFC (Candida albicans [25]) | MIC95 (Candida albicans [27]) | MIC95 (Candida albicans [31])
64 µM: MFC (Candida parapsilosis [22])
